Laboratory results as given in ChEMBL document CHEMBL1833967, “Bioassay-guided isolation of constituents of Piper sarmentosum using a mitochondrial transmembrane potential assay” (2011).

Experiments:
HL-60 = experiment: Inhibition of chymotrypsin-like activity of purified human 20S proteasome in HL60 cells using N-succinyl-Leu-Leu-Val-Tyr-AMC as substrate pre-incubated for 10 mins by fluorimetric assay; type: cell-based
Outline: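 Enzyme source was a proteasome fraction isolated from HL-60 human leukemia cells. […] Activity is reported as ED50 in μM.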

HT-29 [1] = experiment: Cytotoxicity against human HT-29 cells after 3 days by sulforhodamine B assay; type: functional; conditions: read-out: ED50 (the source's name)
HT-29 [2] = experiment: Induction of apoptosis in human HT-29 cells assessed reduction of mitochondrial membrane potential after 2 hrs by using JC1 staining by fluorescence cell-based assay; type: functional; conditions: HT-29, 2 h, read-out: ED50 (the source's name)

| SMILES | ED50 (HL-60) [µM] | EC50 (HT-29 [1]; Homo sapiens, HT-29, 72 h) [µM] | EC50 (HT-29 [2]) [µM] | EC50 (HT-29 [1]) [µM] |
| --- | --- | --- | --- | --- |
| CC(C)CNC(=O)/C=C/C=C/CCCCc1ccc2c(c1)OCO2 [PIPERCALLOSINE] | > 20 | > 20 | 4.6 |  |
| CC(=O)O[C@H]1C(=O)[C@@]2(C)[C@H]([C@H](OC(=O)c3ccccc3)[C@]3(O)C[C@H](OC(=O)[C@H](O)[C@@H](NC(=O)c4ccccc4)c4ccccc4)C(C)=C1C3(C)C)[C@]1(OC(C)=O)CO[C@@H]1C[C@@H]2O [PACLITAXEL] |  | 0.006 |  |  |
| O=C1C[C@@H](c2ccccc2)Oc2cc(O)c(Cc3ccccc3O)c(O)c21 [ISOCHAMANETIN] | > 20 | > 20 |  |  |
| O=C1C[C@@H](c2ccccc2)Oc2c(Cc3ccccc3O)c(O)c(Cc3cc(Cc4cc(Cc5ccccc5O)ccc4O)ccc3O)c(O)c21 [SARMENTOSUMIN B] | > 20 | > 20 |  |  |
| COc1cc(O)c2c(c1Cc1ccccc1O)O[C@H](c1ccccc1)CC2=O | > 20 | > 20 | 13.6 |  |
| O=C1C[C@@H](c2ccccc2)Oc2c(Cc3ccccc3O)c(O)c(Cc3ccccc3O)c(O)c21 [DICHAMANETIN] | > 20 |  |  | > 20 |
| O=C1C[C@@H](c2ccccc2)Oc2c(Cc3cc(Cc4cc(Cc5ccccc5O)ccc4O)ccc3O)c(O)c(Cc3ccccc3O)c(O)c21 [SARMENTOSUMIN A] | > 20 | > 20 |  |  |
| O=C1C[C@@H](c2ccccc2)Oc2cc(O)cc(O)c21 [PINOCEMBRIN] | 2.87 | > 20 |  |  |
| O=C1C[C@@H](c2ccccc2)Oc2c(Cc3ccccc3O)c(O)c(Cc3cc(Cc4cc(Cc5cc(Cc6ccccc6O)ccc5O)ccc4O)ccc3O)c(O)c21 [SARMENTOSUMIN C] | > 20 | > 20 | 2.5 |  |
| CC(C)C[C@H](NC(=O)[C@H](Cc1ccccc1)NC(=O)c1cnccn1)B(O)O [BORTEZOMIB] |  | > 20 |  |  |
| COc1c(Cc2ccccc2O)c(O)c2c(c1Cc1ccccc1O)O[C@H](c1ccccc1)CC2=O | 3.45 | > 20 | 1.6 |  |
| O=C1C[C@@H](c2ccccc2)Oc2c(Cc3cc(Cc4ccccc4O)ccc3O)c(O)c(Cc3cc(Cc4cc(Cc5ccccc5O)ccc4O)ccc3O)c(O)c21 [SARMENTOSUMIN D] | > 20 | > 20 |  |  |
